ABHD4 inh – ABHD4 inhibitors, primary screen, biochemical, fluorescence polarization, mouse; AID 720543, 2013; hit rate 0.54% among 370,000; inhibition, % at 8.92 µM; purified mABHD4, FP-Rh probe fluorescence polarization;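 active = inhibition exceeding the mean over every tested compound plus 3 SD, cut at about 30% in these data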
Target sequence (Q8VD66 whole entry, looked up): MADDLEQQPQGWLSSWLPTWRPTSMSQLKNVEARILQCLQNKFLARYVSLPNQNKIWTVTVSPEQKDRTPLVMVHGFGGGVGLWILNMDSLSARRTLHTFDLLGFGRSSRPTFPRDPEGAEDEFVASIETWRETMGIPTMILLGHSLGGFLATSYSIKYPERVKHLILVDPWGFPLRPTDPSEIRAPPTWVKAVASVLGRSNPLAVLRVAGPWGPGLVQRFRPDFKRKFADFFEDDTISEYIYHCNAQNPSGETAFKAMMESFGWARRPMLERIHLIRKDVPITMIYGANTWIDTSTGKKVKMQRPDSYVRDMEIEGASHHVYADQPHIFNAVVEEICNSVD
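system = mouse ABHD4 enzyme, wild type | medium = HEPES pH 7.0, NaCl, Pluronic buffer | also added = FP-Rh probe | incubation = Enzyme–compound pre-incubation 45 min, then probe 60 min, both 25 °C | technique = fluorescence polarization, excitation 525 nm, emission 598 nm, BODIPY TMR filters | controls = S159A mutant high control, sample median low control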
LEDGF integ inh – blockers of LEDGF/p75-dependent integrase strand transfer – biochemical, TR-FRET, high throughput, primary screen; TR-FRET IN-LEDGF/p75 DNA integration, Eu/Cy5; inhibition, % at 3.7 µM; AID 743269, 2014; hit rate 0.64% among 370,000; HIV-1 integrase (with human LEDGF/p75);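 active = inhibition above the screen-wide mean plus 3 SD, cut at about 13% in these data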;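 note: signal is the Cy5 over europium emission ratio at 671 and 618 nm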
TDP2 inh – human TDP2 enzyme inhibitors, primary screen, biochemical, epi absorbance, recombinant enzyme; Tyrosyl-DNA phosphodiesterase 2 (Homo sapiens), O95551; T5PNP hydrolysis, p-nitrophenol absorbance 415 nm; inhibition, % at 12.8 µM; hit rate 0.34% among 370,000;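 active = inhibition above the mean of all tested compounds plus 3 SD, set per campaign, cut at about 25% in these data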
Target sequence (O95551 whole entry, looked up): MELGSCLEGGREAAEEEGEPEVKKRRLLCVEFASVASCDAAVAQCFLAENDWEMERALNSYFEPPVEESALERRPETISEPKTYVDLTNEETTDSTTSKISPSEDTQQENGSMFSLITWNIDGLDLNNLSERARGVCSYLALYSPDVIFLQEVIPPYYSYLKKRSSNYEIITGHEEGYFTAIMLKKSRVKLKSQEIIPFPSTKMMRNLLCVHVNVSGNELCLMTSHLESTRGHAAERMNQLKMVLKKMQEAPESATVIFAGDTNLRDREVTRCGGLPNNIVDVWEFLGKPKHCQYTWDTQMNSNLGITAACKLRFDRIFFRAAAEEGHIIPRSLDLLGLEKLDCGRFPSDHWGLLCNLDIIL
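System: recombinant human TDP2 / Amount: 120 nM TDP2 per well / Also added: 5 mM T5PNP chromogenic substrate / Doses: 12.8 µM single point, 1% DMSO / Incubation: 2 h at 37 °C / Detection: p-Nitrophenol epi absorbance / Evaluation: % inhibition relative to enzyme-containing and enzyme-free wells / Repeats: singlicate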
SIAE primary – human SIAE inhibitors, primary screen, biochemical, fluorescence polarization, FP-Rh probe, 1536-well HTS. Sialate O-acetylesterase (Homo sapiens), Q9HAT2. SIAE FP-Rh probe binding. inhibition, % at 9.66 µM. hit rate 0.69% among 370,000. AID 1053197, 2014;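 active = inhibition above a cutoff: mean of compounds within the control limits plus 3 SD of those, cut at about 17% in these data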
TCR-CD3 inh – inhibitors of human TCR-CD3 interaction, primary screen, biochemical, fluorescence, TAMRA-labeled TCR probe; hit rate 0.37% among 360,000; AID 651800, 2012; inhibition, % at 9.4 µM;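 note: recombinant mutant TCR 2C K166C tagged with TAMRA read by polarization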
HTRA1 inhibitor – HTRA1 serine protease inhibitors, primary screen, biochemical, fluorescence polarization, HTS; recombinant HTRA1, FP-rhodamine activity-based probe; hit rate 0.5% among 340,000; Q92743; inhibition, % at 5.96 µM; AID 504803, 2011; in the data active = inhibition above about 36%
BSA probe FL – compounds interfering with TAMRA-BSA probe, counter-screen for TCR-CD3 interaction inhibitor project, biochemical, fluorescence, TAMRA-labeled BSA; shares compounds with TCR-CD3 inh; TAMRA-labeled BSA probe fluorescence counterscreen; inhibition, % at 9.4 µM; hit rate 10% among 1,200; AID 652035, 2013; in the data active = inhibition above about 23%
TCR-CD3 conf – TCR-CD3 interaction inhibitors, retest, confirmation, biochemical, fluorescence, TAMRA-labeled TCR probe; shares compounds with TCR-CD3 inh; TAMRA-labeled TCR probe fluorescence binding assay; hit rate 48% among 1,200; inhibition, % at 9.4 µM; AID 652036, 2013
ABHD4 confirm – ABHD4 inhibitors, retest, confirmation, biochemical, fluorescence polarization, mouse; shares compounds with ABHD4 inh; purified mABHD4, FP-Rh probe fluorescence polarization; inhibition, % at 8.92 µM; hit rate 55% among 1,800; AID 720658, 2013;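 active = mean inhibition across replicates above the hit cutoff set in the primary screen, cut at about 30% in these data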
TDP2 confirm – human TDP2 enzyme inhibitors, retest, confirmation, biochemical, epi absorbance, recombinant enzyme. AID 743263, 2014. hit rate 22% among 1,100. shares compounds with TDP2 inh. absorbance read-out. inhibition, % at 12.8 µM; in the data active = inhibition above about 25%
IN multimer act – HIV-1 IN multimer formation enhancers, counter-screen for LEDGF/p75 integration inhibitor project, biochemical, TR-FRET | shares compounds with LEDGF integ inh | TR-FRET HIV-1 integrase multimerization | activation, % at 7.7 µM | hit rate 17% among 2,000; in the data active = activation above about 8.9%
TRFRET interf – TR-FRET optical interference artefacts, confirmation, artefact control for LEDGF/p75-dependent integration inhibitor project, biochemical, HIV-1 IN multimerization. AID 1053135, 2014. 2,000 tested, under 10 active. inhibition, % at 7.7 µM. TR-FRET optical interference counterscreen. shares compounds with LEDGF integ inh;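 active = inhibition above the mean over all tested compounds plus 3 SD, which no compound reached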
LEDGF integ conf – inhibitors of HIV-1 IN-LEDGF/p75 DNA integration, confirmation, biochemical, TR-FRET; hit rate 36% among 2,000; TR-FRET LEDGF/p75-dependent HIV-1 integration; inhibition, % at 3.7 µM; shares compounds with LEDGF integ inh; AID 1053136, 2014; in the data active = inhibition above about 14%
Each line names hits and unclear results; the compound was inactive in the other large screens (follow-up assays come after a bar, where shown); ! = a repeat was not active. Compounds with a hit are over-represented: about 2.2% of the library has one in this group of screens. Cut-off read from the data, not from the text of the source, unless noted: active = inhibition above about 19%; inactive = the rest.

CC(=O)Nc1ccc(S(=O)(=O)NCCC(=O)NNC(=O)c2ccncc2)cc1	none
O=C(Nc1cccc(Cl)c1)c1ccc2ncsc2c1	none
O=C1NC(=O)C2(N1)C(=O)c1cccc3cccc2c13 (configuration not stated)	ABHD4 inh 78, TCR-CD3 inh 61 | BSA probe FL 37 | TCR-CD3 conf 31 | ABHD4 confirm inactive
Cc1onc(-c2c(F)cccc2Cl)c1-c1nnc(-c2cccc3ccccc23)o1	none (no result: HTRA1 inhibitor)
CN(C)c1ncc(C2=C(Cl)C(=O)C(N3CCCC3)=C(Cl)C2=O)s1	ABHD4 inh 63, LEDGF integ inh 63, TDP2 inh 27, SIAE primary 25, TCR-CD3 inh 22, HTRA1 inhibitor 39 | BSA probe FL inactive | TCR-CD3 conf inactive | ABHD4 confirm 83
COC(=O)[C@]12C[C@H](CC(=O)N3CCSCC3)C(=O)N(Cc3ccc(Cl)cc3Cl)C1=C[C@H](COCc1ccccc1)O[C@@H]2C	none (no result: TCR-CD3 inh, HTRA1 inhibitor)
O=c1cc(-c2ccc(O)cc2)oc2cc(O)c(C3OC(CO)C(O)C(O)C3O)c(O)c12 (configuration not stated)	LEDGF integ inh 21, TCR-CD3 inh 28 | BSA probe FL inactive | TCR-CD3 conf 20 | IN multimer act 30 | TRFRET interf inactive | LEDGF integ conf 48
COc1cc(OC)c2c(c1O)OC(c1ccccc1)CC2=O (configuration not stated)	LEDGF integ inh 28, TCR-CD3 inh 39 | BSA probe FL inactive | TCR-CD3 conf 19 | IN multimer act 35 | TRFRET interf inactive | LEDGF integ conf 32
CCC(C)Sc1cccc(-c2nc3cc(C)ccn3c2NC2CCCCC2)c1 (configuration not stated)	ABHD4 inh 39, TCR-CD3 inh 25! | BSA probe FL inactive | TCR-CD3 conf inactive | ABHD4 confirm 52
CCOC(=O)N1CCN(Cc2c(F)cccc2F)CC1	none
CC(C)(C)C1CCC(=NNc2nc3ccccc3[nH]2)CC1 (configuration not stated)	none
Cn1c(CNc2ccc(Cl)cc2)nc2ccccc21	none
CN(C)C(=O)CCc1ccc2c3c([nH]c2c1)[C@]1(C)[C@@H](C(=O)N2CCOCC2)C[C@H](CC(=O)NCc2cccc(C(F)(F)F)c2)C(=O)N1CC3	none
CN(C)c1ccc(O)c2c1CC1CC3[C@@H](N(C)C)C(=O)C(C(N)=O)=C(O)[C@]3(O)C(=O)C1=C2O (some centres not stated)	ABHD4 inh 77, LEDGF integ inh 77, SIAE primary 25, TCR-CD3 inh 46 | BSA probe FL inactive | TCR-CD3 conf 27 | ABHD4 confirm 44 | IN multimer act 51 | TRFRET interf inactive | LEDGF integ conf 48
Cc1nc2ccc(NC(=O)c3cc(Cl)ccc3F)cc2c(=O)[nH]1	none (no result: TCR-CD3 inh, HTRA1 inhibitor)
COc1ccccc1CN1C(=O)CN(C2CCCCCC2)C(=O)C1c1ccc(F)cc1 (configuration not stated)	none
C[C@H]1COc2c3ccc(I)cc3nn21	none (no result: TCR-CD3 inh, HTRA1 inhibitor)
CC(=O)Nc1ccc(Nc2c3c4c(cccc4n(C)c2=O)C(=O)c2ccccc2-3)cc1	ABHD4 inh 31, TCR-CD3 inh 21 | BSA probe FL 55 | TCR-CD3 conf 37 | ABHD4 confirm 33
CCCCC(=O)Nc1ccc(C(N)=O)cc1	none
CC(=O)c1ccc(N2CCN(S(=O)(=O)c3ccc4c(c3)NC(=O)CC(=O)N4)CC2)cc1	none
O=C(/C=C/c1ccc(Cl)cc1)N1CCN(c2ccc(Cl)cc2[N+](=O)[O-])CC1	none
O=C(O)/C=C/C(=O)Nc1ccc(O)cc1	ABHD4 inh 37, LEDGF integ inh 14, TDP2 inh 34, TCR-CD3 inh 20 | BSA probe FL inactive | TCR-CD3 conf inactive | ABHD4 confirm inactive | TDP2 confirm 31
CC(=O)c1sc2nc(-c3ccco3)ccc2c1N	ABHD4 inh 31, LEDGF integ inh 59, TCR-CD3 inh 24 (no result: HTRA1 inhibitor) | BSA probe FL inactive | TCR-CD3 conf inactive | ABHD4 confirm inactive | IN multimer act inactive | TRFRET interf inactive | LEDGF integ conf inactive
Nc1ccc2nc3c(=O)n(C4CCCCC4)c(=O)[nH]c3nc2c1	ABHD4 inh 43, TCR-CD3 inh 24 | BSA probe FL 28 | TCR-CD3 conf 27 | ABHD4 confirm 41
N#Cc1c(SCC(=O)Nc2nccs2)sc2c(O)cc(=O)[nH]c12	LEDGF integ inh 18, TCR-CD3 inh 20 | BSA probe FL inactive | TCR-CD3 conf inactive | IN multimer act 44 | TRFRET interf inactive | LEDGF integ conf 34
O=C(O)c1ccccc1-c1ccc(C=c2sc3nc4cc(Br)cnc4n3c2=O)o1	LEDGF integ inh 29, TCR-CD3 inh 27 (no result: HTRA1 inhibitor) | BSA probe FL inactive | TCR-CD3 conf 23 | IN multimer act inactive | TRFRET interf inactive | LEDGF integ conf 17
C[C@@H]1CNC(=O)c2c(C(=O)N(C)Cc3ccccc3)ncn21	none (no result: HTRA1 inhibitor)
Nc1ccc2c3c(cccc13)C(=O)N(c1ccccc1)C2=O	ABHD4 inh 38, TCR-CD3 inh 28 | BSA probe FL 43 | TCR-CD3 conf 34 | ABHD4 confirm 33
Cc1cc2cc(CNC(=O)c3ccc(S(=O)(=O)N4CCCC4)cc3)ccc2n1C	ABHD4 inh 39, SIAE primary 26, TCR-CD3 inh 70 | BSA probe FL inactive | TCR-CD3 conf inactive | ABHD4 confirm inactive
